Experimental data as given in ChEMBL document CHEMBL1141374 (J Med Chem, 2007).

Assays:
Tubulin = assay: Inhibition of tubulin polymerization; assay type: protein-complex assay, Homo sapiens
Summary of the method: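 Kit-based assay run per the manufacturer's instructions. Tubulin (>99% pure, 3 mg/mL) in G-PEM buffer, in a prewarmed plate with compound at 0.03–30 μM. OD340 nm read every 60 s at 37 °C for 1 h.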

HeLa = assay: Cytotoxicity against HeLa cell line; assay type: cell-based; conditions: Homo sapiens
Summary of the method: (§1)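 Log-phase cells were diluted to 20 000–30 000 cells/mL, seeded, and left to attach overnight. They were then exposed to compounds at 10^–5–10^–12 M for 72 h at 37 °C in 5% CO2. Viable cells were measured by MTT, with absorbance read at 595 nm. Each compound ran in triplicate in at least three independent assays. IC50 came from nonlinear regression, and average values were reported.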

HCT-116 = assay: Cytotoxicity against HCT116 cell line; assay type: cell-based; conditions: Homo sapiens; summary of the method: as §1
[1] = Cytotoxicity against P-glycoprotein-overexpressing KB-V1 cell line; assay type: cell-based; conditions: Homo sapiens; summary of the method: as §1
[2] = Cytotoxicity against KB-3-1 cell line; assay type: cell-based; conditions: Homo sapiens; summary of the method: as §1
ZR-75-1 = assay: Cytotoxicity against ZR-75-1 cell line; assay type: cell-based; conditions: Homo sapiens; summary of the method: as §1

Compound | IC50 (Tubulin) [nM] | IC50 (HeLa) [nM] | IC50 (HCT-116) [nM] | IC50 [1] [nM] | IC50 [2] [nM] | IC50 (ZR-75-1) [nM]
COc1cc(-c2nncn2-c2ccc3c(c2)CCN3C)cc(OC)c1OC | > 10000 | 4100 | 3290 | – | – | –
COc1cc(-n2cnnc2-c2ccc3c(ccn3C)c2)cc(OC)c1OC | 5600 | 18 | 24.3 | 32.1 | 15 | –
COc1cc2c(c(OC)c1OC)-c1ccc(OC)c(=O)cc1[C@@H](NC(C)=O)CC2 [COLCHICINE] | – | 1.84 | 2.75 | 620 | 3.99 | 522
COc1ccc(/C=C\c2cc(OC)c(OC)c(OC)c2)cc1O [COMBRETASTATIN A4] | – | 0.3 | 0.35 | 0.64 | 0.78 | 0.24
CC(=O)O[C@H]1C(=O)[C@@]2(C)[C@H]([C@H](OC(=O)c3ccccc3)[C@]3(O)C[C@H](OC(=O)[C@H](O)[C@@H](NC(=O)c4ccccc4)c4ccccc4)C(C)=C1C3(C)C)[C@]1(OC(C)=O)CO[C@@H]1C[C@@H]2O [PACLITAXEL] | – | – | – | > 10000 | 23.3 | 308
